# Measurements from different studies.
# Lines come from different studies, so protocols differ.
# Target: Serine/threonine-protein kinase WNK3 (WNK3, Homo sapiens, UniProt Q9BYP7)
Structure (SMILES),assay,conditions,measurement,value
CN(C)C(=O)Cn1cc(-c2nc([C@@](C)(c3ccc(-c4cnc(N)nc4)cc3)C3CC3)no2)cn1,"cell-free assay, competition with immobilised ligand",1 µM,remaining binding,76%
CCN(CC)CCNC(=O)c1c(C)[nH]c(/C=C2\C(=O)Nc3ccc(F)cc32)c1C,"enzyme activity, inhibitor",10 µM,inhibition,7%
CCC(=N\O)/C(C)=C/c1ccc(F)cc1,"cell-free assay, competition with immobilised ligand",1 µM,remaining binding,75%
Cc1cc(NC(=O)c2cccc3cc(-c4cccc5[nH]nc(N)c45)ccc23)ccc1F,"enzyme activity, inhibitor",0.1 µM,activity vs control,93%
Cc1ccc(Nc2nccc(N(C)c3ccc4c(C)n(C)nc4c3)n2)cc1S(N)(=O)=O,"enzyme activity, inhibitor",10 µM,inhibition,33%
CC(C)(O)[C@H]1CC[C@H](Nc2ccc3ncc(-c4cccc(C(F)(F)F)c4)n3n2)CC1,"enzyme activity, inhibitor",1 µM,remaining activity,90.7%
CCCOc1ccc(OC)c(F)c1C(=O)c1ccc(C(=O)N[C@@H]2CNC[C@H]2NC(=O)c2ccc3[nH]ncc3c2)cc1,"enzyme activity, inhibitor",10 µM,remaining activity,95%
Cc1cnc(NC2CCOCC2)nc1-n1cnc(C(=O)NC(CN)c2cc(F)cc(Cl)c2)c1 (centres unmarked),"enzyme activity, inhibitor, radiometric",1 µM,remaining activity,103%
O=C1Nc2ccc(Cl)cc2C1=Cc1cc(Cl)c(O)c(Cl)c1,cell-free assay,0.5 µM,remaining signal,90.7%
CNC(=O)c1cc(Oc2ccc(NC(=O)Nc3ccc(Cl)c(C(F)(F)F)c3)cc2)ccn1,"enzyme activity, inhibitor",10 µM,inhibition,-4%
CCCS(=O)(=O)Nc1ccc(F)c(C(=O)c2c[nH]c3ncc(-c4ccc(Cl)cc4)cc23)c1F,"enzyme activity, inhibitor",1 µM,inhibition,< 10%
CNCc1ccccc1-c1csc([C@@H](C)Nc2nc(C)nc3cc(OC)c(OC)cc23)c1,"cell-free assay, competition with immobilised ligand",1 µM,remaining binding,100%
CC(C)(C)c1nc(-c2cccc(NS(=O)(=O)c3c(F)cccc3F)c2F)c(-c2ccnc(N)n2)s1,"enzyme activity, inhibitor, radiometric",1 µM,remaining activity,89%
Cc1cc(NC(=O)c2cccc(S(F)(F)(F)(F)F)c2)cc(-n2ccn3nc(-c4cccnc4)cc23)c1,"cell-free assay, competition with immobilised ligand",1 µM,remaining binding,100%
Cc1sc(C(=O)NC2COC2)cc1-n1cc(NC(=O)Nc2c(F)cccc2Cl)cn1,"enzyme activity, inhibitor",10 µM,remaining activity,102%
C[C@H](c1ccnc(Nc2nc3ccc(-c4cc(N(C)C)ncn4)cc3[nH]2)c1)N1CCN(C(=O)CC(F)(F)F)CC1,"cell-free assay, competition with immobilised ligand",0.1 µM,remaining binding,100%
O=C(Nc1cnn(-c2csc(C(=O)NC3COC3)c2)c1)Nc1ccccc1Cl,"enzyme activity, inhibitor",5 µM,remaining activity,99.5%
